The test system of data set [1] is HT-29. Nature of the data set: Cytotoxicity against human HT-29 cells. The class given is functional, cell-based. The method in brief:
(§1)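 Paired cancer (HT-29 colon) and normal (CCD-112CoN colon) human cell lines, same screening method for both. Paclitaxel and etoposide as positive controls. IC50 from nonlinear regression. Triplicate measurements, representative of two independent experiments.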

Data set [2] concerns the target DNA topoisomerase 2-alpha (Homo sapiens) (UniProt P11388). Nature of the data set: Inhibition of topoisomerase 2-alpha (unknown origin)-mediated relaxation of supercoiled pBR322 DNA at 100 uM by ethidium bromide staining based agarose gel electrophoresis.
Data set [3] in a line: Cytotoxicity against human CCD-112CoN cells. The class given is cell-based. The method in brief: as §1
Data set [4] has as its system HT-29. Nature of the data set: Induction of apoptosis in human HT-29 cells assessed as early apoptotic cells at 1 uM after 72 hrs by flow cytometry (reference value: 3.93%). Type of data set: functional.
Data set [5] deals with HT-29. Nature of the data set: Induction of apoptosis in human HT-29 cells assessed as late apoptotic cells at 1 uM after 72 hrs by flow cytometry (reference value: 8.60%). The class given is functional.
For data set [6], the system named is HT-29. Nature of the data set: Induction of apoptosis in human HT-29 cells assessed as early apoptotic cells at 5 uM after 72 hrs by flow cytometry (reference value: 3.93%). Type of data set: functional.
Data set [7] has as its system HT-29. Nature of the data set: Induction of apoptosis in human HT-29 cells assessed as late apoptotic cells at 5 uM after 72 hrs by flow cytometry (reference value: 8.60%). The class given is functional. Background: Flow cytometry measures light scatter and fluorescence of single cells or particles in a stream.
The subject of data set [8] is HT-29. Nature of the data set: Induction of apoptosis in human HT-29 cells assessed as caspase-3 activation by measuring cleaved caspase-3 level at 1 to 10 uM after 24 hrs by western blot analysis. Type of data set: functional, cell-based. A digest of the protocol: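 HT-29 cells exposed 24 h to a range of concentrations. Lysed in NP-40/HEPES pH 7.5/0.5 M NaCl buffer with protease and phosphatase inhibitors. Resolved on 4–15% SDS-PAGE and immunoblotted with rabbit monoclonal cleaved caspase-3 (Asp175) antibody. Representative of three independent experiments.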
In general terms: A western blot detects proteins with antibodies after separation by electrophoresis.

In data set [9] the test system is HT-29. Nature of the data set: Antitumor activity against human HT-29 cells xenografted in immunodeficient NCr nu/nu mouse assessed as inhibition of cell growth at 10 to 20 mg/kg, ip qd for 4 days administered from day 3 to day 6 post-implantation measured on day 7. Type of data set: functional, organism-based. The method in brief:
(§2)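 HT-29 human colon cancer cells in hollow fibres implanted in 8–9-week-old NCr nu/nu mice. Drug in DMSO/Cremophor, diluted with water to 13% DMSO and 25% Cremophor. Doses 5.0–20.0 mg/kg ip once daily for 4 days (days 3–6); vehicle control; paclitaxel 5 mg/kg. Fibres retrieved day 7. Modified MTT net growth (day 7 minus day 0) relative to vehicle; n=3 treated; Student's t test.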

The subject of data set [10] is HT-29. Nature of the data set: Antitumor activity against human HT-29 cells xenografted in immunodeficient NCr nu/nu mouse assessed as inhibition of cell growth at 5 mg/kg, ip qd for 4 days administered from day 3 to day 6 post-implantation measured on day 7. Type of data set: functional, organism-based. Also noted: dose 5 mg/kg. The method in brief:
as §2
For orientation: Xenograft models place foreign cells or tissue in a host animal.

The subject of data set [11] is HT-29. Nature of the data set: Antitumor activity against human HT-29 cells xenografted in ip dosed immunodeficient NCr nu/nu mouse assessed as inhibition of cell growth administered qd for 4 days from day 3 to day 6 post-implantation measured on day 7. The class given is functional, organism-based. A digest of the protocol:
as §2

The test system of the next data set is Mus musculus. Nature of the data set: Toxicity in immunodeficient NCr nu/nu mouse xenografted with human HT-29 cells at 5 to 20 mg/kg, ip qd for 4 days administered from day 3 to day 6 post-implantation. Also noted: dose 5-20 mg/kg, route intraperitoneal. Conditions: in vivo, 96 h. Type of data set: organism-based. The method in brief: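 NCr nu/nu mice bearing hollow-fibre HT-29 implants. Dosed ip once daily for 4 days at 5.0–20.0 mg/kg in 13% DMSO/25% Cremophor/water. Body weight recorded daily and signs of toxicity observed until sacrifice on day 7.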

SMILES strings stand for the structures. The source made the active and inactive calls. The calls are words filed in the database; no cut-off is given here.

In general, IC50 refers to the concentration needed to halve the response being measured.

Sequence of DNA topoisomerase 2-alpha (Homo sapiens) (P11388 whole entry): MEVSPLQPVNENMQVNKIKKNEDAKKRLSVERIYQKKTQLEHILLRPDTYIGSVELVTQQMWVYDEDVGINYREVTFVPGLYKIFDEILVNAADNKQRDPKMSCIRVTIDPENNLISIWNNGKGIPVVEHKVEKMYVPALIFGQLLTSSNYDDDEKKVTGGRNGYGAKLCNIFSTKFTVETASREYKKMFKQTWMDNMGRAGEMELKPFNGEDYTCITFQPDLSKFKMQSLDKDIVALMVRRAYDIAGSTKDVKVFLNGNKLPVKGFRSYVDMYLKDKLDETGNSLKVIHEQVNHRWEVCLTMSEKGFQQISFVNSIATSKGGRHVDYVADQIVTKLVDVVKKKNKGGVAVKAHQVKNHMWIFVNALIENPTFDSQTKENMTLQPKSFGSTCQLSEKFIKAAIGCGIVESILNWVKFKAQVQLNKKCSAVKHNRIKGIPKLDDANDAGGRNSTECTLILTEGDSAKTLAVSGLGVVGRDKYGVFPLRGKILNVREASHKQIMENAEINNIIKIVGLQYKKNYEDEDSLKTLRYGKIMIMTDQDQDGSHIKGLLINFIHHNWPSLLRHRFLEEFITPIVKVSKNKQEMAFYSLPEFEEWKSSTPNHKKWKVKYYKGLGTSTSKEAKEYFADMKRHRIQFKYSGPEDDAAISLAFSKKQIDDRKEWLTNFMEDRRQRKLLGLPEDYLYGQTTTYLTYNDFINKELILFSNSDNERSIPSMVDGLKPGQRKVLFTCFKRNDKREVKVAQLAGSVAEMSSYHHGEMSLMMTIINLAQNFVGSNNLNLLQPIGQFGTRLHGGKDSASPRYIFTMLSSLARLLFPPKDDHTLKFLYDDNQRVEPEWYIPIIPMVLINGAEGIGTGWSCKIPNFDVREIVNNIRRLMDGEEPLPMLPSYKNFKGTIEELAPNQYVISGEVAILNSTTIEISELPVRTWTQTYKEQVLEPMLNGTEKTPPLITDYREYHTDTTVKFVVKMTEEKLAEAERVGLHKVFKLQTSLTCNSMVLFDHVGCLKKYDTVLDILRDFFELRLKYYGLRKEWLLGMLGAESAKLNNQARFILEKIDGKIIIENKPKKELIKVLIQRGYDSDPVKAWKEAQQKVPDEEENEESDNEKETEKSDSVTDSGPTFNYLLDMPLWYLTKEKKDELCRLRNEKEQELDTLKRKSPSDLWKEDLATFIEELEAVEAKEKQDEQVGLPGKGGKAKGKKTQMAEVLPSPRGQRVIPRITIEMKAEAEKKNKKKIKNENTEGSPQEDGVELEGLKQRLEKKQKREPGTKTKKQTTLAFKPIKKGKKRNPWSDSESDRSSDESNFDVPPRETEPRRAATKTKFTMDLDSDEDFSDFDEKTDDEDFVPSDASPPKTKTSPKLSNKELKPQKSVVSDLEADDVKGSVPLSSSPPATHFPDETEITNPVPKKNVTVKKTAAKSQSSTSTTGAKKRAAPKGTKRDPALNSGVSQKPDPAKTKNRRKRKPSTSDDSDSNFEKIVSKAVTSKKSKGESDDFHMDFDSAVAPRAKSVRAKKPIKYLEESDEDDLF

As for `COc1cc2c(O[C@@H]3OC[C@H](OC(C)=O)[C@H](OC(C)=O)[C@H]3OC(C)=O)c3c(c(-c4ccc5c(c4)OCO5)c2cc1OC)C(=O)OC3`, the IC50 in the data set with HT-29 [1] is 0.11 µM. Further, in data set [2], the inhibition entry was “inactive”.

Regarding `COc1cc2c(O[C@@H]3O[C@H](CO)[C@@H](O)[C@H](O)[C@H]3O)c3c(c(-c4ccc5c(c4)OCO5)c2cc1OC)C(=O)OC3`, in the data set on HT-29 [1], the IC50 was greater than 10 µM.

For `COc1cc2c(O[C@@H]3OC[C@H](O)[C@H](O)[C@H]3O)c3c(c(-c4ccc5c(c4)OCO5)c2cc1OC)C(=O)OC3` [ACUTISSIMALIGNAN A], the values for the IC50 (with HT-29 [1]; in data set [3]) were 3.2 µM and greater than 100 µM, respectively. The inhibition entry in data set [2] was “inactive”.

As for `COc1cc([C@@H]2c3cc4c(cc3[C@@H](O[C@@H]3O[C@@H]5CO[C@@H](C)O[C@H]5[C@H](O)[C@H]3O)[C@H]3COC(=O)[C@H]23)OCO4)cc(OC)c1O` [ETOPOSIDE], the Activity with HT-29 [4] is recorded as 12.9%; in the data set on HT-29 [5] it was 19.8%; in the data set on HT-29 [6], 12.5%; with HT-29 [7], 25.3%. Besides, in the data set on HT-29 [8], the result was inactive.

Consider `COc1cc2c(O[C@@H]3OC[C@H](O)[C@H](OC(C)=O)[C@H]3O)c3c(c(-c4ccc5c(c4)OCO5)c2cc1OC)C(=O)OC3`, for which, in the data set on HT-29 [1], the IC50 was determined as 1.8 µM.

In the case of `COc1cc2c(OC)c3c(c(-c4ccc5c(c4)OCO5)c2cc1OC)C(=O)OC3` [JUSTICIDIN A], the IC50 in the data set on HT-29 [1] is greater than 10 µM.

Take `COc1cc2c(O[C@@H]3OC[C@H](OC(C)=O)[C@H](O)[C@H]3O)c3c(c(-c4ccc5c(c4)OCO5)c2cc1OC)C(=O)OC3`: the IC50 in the data set on HT-29 [1] is 1.8 µM.

`COc1cc2c(O[C@@H]3OC[C@H](OC(C)=O)[C@H](OC(C)=O)[C@H]3O)c3c(c(-c4ccc5c(c4)OCO5)c2cc1OC)C(=O)OC3`: the IC50 in the data set with HT-29 [1] is 0.17 µM; in data set [3], greater than 100 µM. Further, in the data set with HT-29 [9], the inhibition entry was “Active”. For the same compound, the inhibition entry (in the data set with HT-29 [10]; in [2]) was “inactive” in each case. The Activity is 28.2% in the data set with HT-29 [4]; “Non-toxic” with Mus musculus; 27.3% in the data set on HT-29 [5]; 30.3% in the data set on HT-29 [6]; 38% with HT-29 [7]. Further, the inhibition entry in the data set with HT-29 [11] is “Dose-dependent effect”. In addition, in the data set with HT-29 [8], the result was Active.

With `COc1cc2c(O)c3c(c(-c4ccc5c(c4)OCO5)c2cc1OC)C(=O)OC3` [DIPHYLLIN], it took 7.6 µM to reach half-maximal inhibition in the data set on HT-29 [1] (IC50).

Turning to `CC(=O)O[C@H]1C(=O)[C@@]2(C)[C@H]([C@H](OC(=O)c3ccccc3)[C@]3(O)C[C@H](OC(=O)[C@H](O)[C@@H](NC(=O)c4ccccc4)c4ccccc4)C(C)=C1C3(C)C)[C@]1(OC(C)=O)CO[C@@H]1C[C@@H]2O` [PACLITAXEL], half-maximal inhibition in data set [3] (IC50) required 23 µM.

Source of the values: ChEMBL document CHEMBL3297715, “Potent cytotoxic arylnaphthalene lignan lactones from Phyllanthus poilanei” (J Nat Prod, 2014).
